Assay results reported in ChEMBL document CHEMBL1122650, “Synthesis and central nervous system properties of 2-[(alkoxycarbonyl)amino]-4(5)-phenyl-2-imidazolines” (J Med Chem, 1984).
The source made the active and inactive calls. No cut-off for these calls is given here.

How the values were obtained:
[1] = HPLC capacity factor (k'); assay type: ADME
Mus musculus [2] = test: Compound was evaluated in vivo for reserpine hypothermia after oral administration in mouse.; assay type: functional
Method in brief: (§1)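 Male HLa (ICR) BR mice, 18-24 g, in groups of eight; reserpine 5 mg/kg ip given 2 h before oral test compound as aqueous solution. Rectal temperature taken hourly; 1-4-h hypothermia assessed by analysis of variance.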

Mus musculus [3] = species: Mus musculus; test: Mouse behavior activity was determined;D= Depressant.; assay type: functional, organism-based
Mus musculus [4] = species: Mus musculus; test: Compound was evaluated for antagonism of reserpine induced hypothermia;. 5-2.5 excessive variability.; assay type: functional, organism-based; method in brief: as §1
Mus musculus [5] = species: Mus musculus; test: Compound was evaluated for maximal electroshock antagonism (MES) against mice; assay type: functional
Method in brief: (§2)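 Male HLa (ICR) BR mice, groups of eight to ten, dosed ip (aqueous solution) 15 min before transcorneal electroshock (50 mA, 0.2 s). End point: abolition of tonic hind-limb extension; quantal ED50 by Litchfield-Wilcoxon.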

Mus musculus [6] = species: Mus musculus; test: Righting ability was determined in mice after rapid rolling (aroused); assay type: functional
Method in brief: (§3)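 Male Simonsen (ICR) fBR mice, 18-24 g, groups of ten, dosed with aqueous compound. Righting ability checked before (unaroused) and after (aroused) rapid rolling in the hand; ED50 by Litchfield-Wilcoxon method.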

Mus musculus [7] = species: Mus musculus; test: Righting ability was determined in mice before rapid rolling (unaroused); assay type: functional; method in brief: as §3
[8] = Lethal dose in mouse, in groups of ten; assay type: toxicity, organism-based; details: in vivo
Mus musculus [9] = species: Mus musculus; test: Mouse behavior activity was determined; Inactive; assay type: functional, organism-based
Method in brief: (§4)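 Male Simonsen (ICR) fBR mice, 18-24 g, groups of three, given 3, 10, 30, 100, 300 or 1000 mg/kg ip as aqueous solution and observed for behavioral profile; deaths followed up to 7 days.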

Mus musculus [10] = species: Mus musculus; test: Compound was evaluated for maximal electroshock antagonism (MES) against mice; Inactive; assay type: functional, organism-based; method in brief: as §2
Mus musculus [11] = test: Compound was evaluated in vivo for reserpine hypothermia after oral administration in mouse. Minimum active dose was reported, with the percent reversal at 10 mg/kg in parenthesis; I=inactive; assay type: functional, organism-based; design: dose 10 mg/kg; method in brief: as §1
Mus musculus [12] = species: Mus musculus; test: Mouse behavior activity was determined; Dwk= Depressant(Weak); assay type: functional, organism-based; method in brief: as §4
Mus musculus [13] = species: Mus musculus; test: Compound was evaluated for maximal electroshock antagonism (MES) against mice; I=inactive; assay type: functional, organism-based; method in brief: as §2
Mus musculus [14] = species: Mus musculus; test: Evaluated for antagonism of reserpine induced hypothermia; assay type: functional; method in brief: as §1
Mus musculus [15] = species: Mus musculus; test: Mouse behavior activity was determined; Depressant-Stimulant; assay type: functional, organism-based; method in brief: as §4
Mus musculus [16] = species: Mus musculus; test: Righting ability was determined in mice […] rapid rolling (aroused); assay type: functional; method in brief: as §3
Mus musculus [17] = test: Evaluated in vivo for reserpine hypothermia after oral administration in mouse. Minimum active dose was reported; Inactive; assay type: functional, organism-based; method in brief: as §1
Mus musculus [18] = species: Mus musculus; test: Evaluated for antagonism of reserpine induced hypothermia;I= Inactive; assay type: functional, organism-based; method in brief: as §1
Mus musculus [19] = species: Mus musculus; test: Mouse behavior activity was determined; Stimulant-Depressant Weak; assay type: functional, organism-based; method in brief: as §4
Mus musculus [20] = species: Mus musculus; test: Mouse behavior activity was determined; Stimulant Weak; assay type: functional, organism-based; method in brief: as §4
Mus musculus [21] = test: Compound was evaluated in vivo for reserpine hypothermia after oral administration in mouse. Minimum active dose was reported; 10-30% reduction.; assay type: functional, organism-based; method in brief: as §1
Mus musculus [22] = species: Mus musculus; test: Compound was evaluated for antagonism of reserpine induced hypothermia;I= Inactive.; assay type: functional, organism-based
Method in brief: (§5)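 Male HLa (ICR) BR mice (18-24 g), groups of eight, dosed ip with 5 mg/kg reserpine 2 h before oral test compound given as aqueous solution. Rectal temperature measured hourly; 1-4-h thermia assessed by analysis of variance.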

Mus musculus [23] = species: Mus musculus; test: Mouse behavior activity was determined; Dwk= Depressant Weak.; assay type: functional, organism-based; method in brief: as §4
Mus musculus [24] = species: Mus musculus; test: Compound was evaluated for maximal electroshock antagonism (MES) against mice; Inactive.; assay type: functional, organism-based; method in brief: as §2
Mus musculus [25] = test: Compound was evaluated in vivo for reserpine hypothermia after oral administration in mouse. Minimum active dose was reported; Inactive; assay type: functional, organism-based; method in brief: as §1
Mus musculus [26] = species: Mus musculus; test: Mouse behavior activity was determined;D= Depressant; assay type: functional, organism-based; method in brief: as §4
Mus musculus [27] = species: Mus musculus; test: Mouse behavior activity was determined; Depressant.; assay type: functional, organism-based; method in brief: as §4
Mus musculus [28] = species: Mus musculus; test: Compound was evaluated for antagonism of reserpine induced hypothermia.; assay type: functional; method in brief: as §1
Mus musculus [29] = test: Compound was evaluated in vivo for reserpine hypothermia after oral administration in mouse. Minimum active dose was reported, with the percent reversal at 10 mg/kg in parenthesis.; assay type: functional; method in brief: as §5
Mus musculus [30] = species: Mus musculus; test: Mouse behavior activity was determined; D = Depressant; assay type: functional, organism-based
Method in brief: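 Male Simonsen (ICR) fBR mice (18-24 g) given 3, 10, 30, 100, 300 or 1000 mg/kg ip as aqueous solution and observed for behaviour in groups of three.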

Mus musculus [31] = species: Mus musculus; test: Compound was evaluated for maximal electroshock antagonism (MES) against mice (values in parentheses indicates 95% confidence limits); assay type: functional
Method in brief: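 Male HLa (ICR) BR mice, groups of eight to ten, given compound ip as aqueous solution 15 min before transcorneal electroshock (50 mA, 0.2 s). End point was abolition of tonic hind-limb extension; quantal ED50 derived by Litchfield-Wilcoxon.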

Mus musculus [32] = species: Mus musculus; test: Mouse behavior activity was determined; Depressant; assay type: functional, organism-based; method in brief: as §4
Mus musculus [33] = species: Mus musculus; test: Mouse behavior activity was determined; Depressant-Stimulant.; assay type: functional, organism-based; method in brief: as §4
Mus musculus [34] = test: Mouse behavior activity was determined; I=inactive at a dose of 50 mg/Kg; assay type: functional, organism-based
[35] = Compound was evaluated for lethal dose in mouse in groups of ten (values in parentheses indicates 95% confidence limits); assay type: toxicity, organism-based; details: in vivo

Compound | Log k' [1] | ED50 (Mus musculus [5]) [mg/kg] | Loss of righting reflex (Mus musculus [7]) [mg/kg] | LD50 [8] [mg/kg] | also measured
COC(=O)NC1=NC(c2cccc(C)c2)CN1 (configuration not stated) | 0.26 | 100 | 100 | 500 | ED50 (Mus musculus [2]): 51 mg/kg; Mouse behavior activity (Mus musculus [3]): Depressant; HYPO (Mus musculus [4]): excessive variability; Loss of righting reflex (Mus musculus [6]): 157 mg/kg
CCOC(=O)NC1=NC(c2ccc(CO)cc2)CN1C (configuration not stated) | -0.29 | – | – | 500 | Mouse behavior activity (Mus musculus [9]): inactive; ED50 (Mus musculus [10]): inactive
COC(=O)NC1=NC(c2ccc(C=O)cc2)CN1C (configuration not stated) | -0.53 | – | – | > 300 | ED50 (Mus musculus [11]): inactive; Mouse behavior activity (Mus musculus [12]): Depressant - weak; ED50 (Mus musculus [13]): inactive; HYPO (Mus musculus [14]): >0.5 mg/kg
COC(=O)NC1=NC(c2ccc(O)cc2)CN1 (configuration not stated) | – | – | – | 700 | Mouse behavior activity (Mus musculus [9]): inactive; ED50 (Mus musculus [10]): inactive
CC(C)OC(=O)NC1=NC(c2ccccc2Cl)CN1C (configuration not stated) | 1.08 | 35 | 46 | 700 | Mouse behavior activity (Mus musculus [15]): Depressant-Stimulant; Loss of righting reflex (Mus musculus [16]): 67 mg/kg
COC(=O)NC1=NC(c2ccc(CO)cc2)CN1C (configuration not stated) | -0.76 | – | – | > 1000 | ED50 (Mus musculus [17]): inactive; Mouse behavior activity (Mus musculus [9]): inactive; ED50 (Mus musculus [10]): inactive; HYPO (Mus musculus [14]): <0.5 mg/kg
CCOC(=O)NC1=NC(c2ccc(O)cc2)CN1C(C)C (configuration not stated) | 0.7 | – | – | 200 | HYPO (Mus musculus [18]): inactive; Mouse behavior activity (Mus musculus [19]): Stimulant-Depressant Weak; ED50 (Mus musculus [10]): inactive
COC(=O)NC1=NC(c2ccccc2)C(C)N1 (configuration not stated) | 0.15 | 90 | – | 200 | Mouse behavior activity (Mus musculus [20]): Stimulant Weak
CC(C)COC(=O)NC1=NC(c2ccccc2)CN1 (configuration not stated) | 0.94 | – | – | 700 | ED50 (Mus musculus [21]): 10-30% reduction; HYPO (Mus musculus [22]): inactive; Mouse behavior activity (Mus musculus [23]): Depressant; ED50 (Mus musculus [24]): inactive
COC(=O)NC1=NC(c2ccc(Cl)cc2)CN1C (configuration not stated) | 0.54 | 66 | – | 200 | ED50 (Mus musculus [25]): inactive; Mouse behavior activity (Mus musculus [26]): Depressant
COC(=O)NC1=NC(c2ccccc2Cl)CN1C (configuration not stated) | 0.51 | 28 | 49 | 238 | Mouse behavior activity (Mus musculus [27]): Depressant; Loss of righting reflex (Mus musculus [16]): 92 mg/kg
CCOC(=O)NC1=NC(c2cccc(Cl)c2)CN1C (configuration not stated) | 0.78 | 74 | 70 | 300 | Mouse behavior activity (Mus musculus [26]): Depressant; HYPO (Mus musculus [28]): <0.5 mg/kg
COC(=O)NC1=NC(c2ccccc2[S+](C)[O-])CN1C (configuration not stated) | -0.87 | – | – | – | ED50 (Mus musculus [25]): inactive
CN1C(=O)CN=C(c2ccccc2)c2cc(Cl)ccc21 [DIAZEPAM] | – | – | 67 | – | ED50 (Mus musculus [29]): 1 mg/kg; Mouse behavior activity (Mus musculus [30]): Depressant; Loss of righting reflex (Mus musculus [16]): 136 mg/kg; ED50 (Mus musculus [31]): 7 mg/kg
COC(=O)NC1=NC2(CCc3ccccc32)CN1 (configuration not stated) | 0.3 | 75 | 200 | 700 | Mouse behavior activity (Mus musculus [32]): Depressant
CC(C)OC(=O)NC1=NC(c2ccccc2F)CN1C (configuration not stated) | 0.77 | 23 | 11 | 700 | Mouse behavior activity (Mus musculus [33]): Depressant-Stimulant; Loss of righting reflex (Mus musculus [16]): 55 mg/kg
COC(=O)NC1=NC(c2ccc(O)c(O)c2)CN1 (configuration not stated) | -1.51 | – | – | – | Mouse behavior activity (Mus musculus [34]): inactive; LD50 [35]: > 1000 mg/kg; HYPO (Mus musculus [14]): >20 mg/kg
